Assay results as given in article PMC5400702 (European journal of nuclear medicine and molecular imaging, 2017).
Values joined by “and” are separate entries in the source; they are usually repeats but may differ in a detail not shown here. Equal entries are not always repeated. Where two headings read alike, the source gives them in different places.

Experiments:
α7 nAChRs [1] = target: T1, α7 nAChRs (Macaca mulatta, UniProt Q866A2); assay: [18F]ASEM PET blocking scans with nicotine, varenicline and cold ASEM; details: for receptor occupancy: Lassen plot
α7 nAChRs [2] = target: T1, α7 nAChRs; assay type: in vivo; details: 2TCM, rhesus monkey; for K1: average across all subjects and gray matter regions
[3] = assay type: in vivo, Macaca mulatta; details: arterial plasma, 120 min post-injection, averaged across subjects, rhesus monkey
Plasma free fraction [4] = assay type: in vitro ADME, Macaca mulatta; details: rhesus monkey plasma, ultrafiltration
Procedure, shortened: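 Plasma from arterial samples of anesthetized rhesus monkeys during radiotracer PET scans was tested. Free fraction was measured by ultrafiltration in triplicate for each scan.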

α7 nAChRs [5] = target: T2, α7 nAChRs (Homo sapiens, UniProt P36544); assay: [18F]ASEM PET imaging in human brain, kinetic modeling and test-retest; assay type: in vivo; details: for K1 / VT / VT/fp: humans n=6; for VT TRV / VT/fp TRV: humans n=4
[6] = Parent [18F]ASEM in human arterial plasma; assay type: in vivo; details: for parent [18F]ASEM fraction of radioactivity in plasma: human arterial plasma
Procedure, shortened: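 Six healthy volunteers (5 M, 1 F; 26–51 y) received 317±87 MBq radiotracer as a 1-min slow bolus into a forearm vein. Manual radial-artery samples were taken over 180 min post-injection. Plasma was analysed by HPLC for parent fraction, giving the metabolite-corrected arterial input function, expressed as SUV.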

Plasma free fraction [7] = assay type: in vitro ADME, human
α7 nAChRs [8] = target: T2, α7 nAChRs; details: two subjects, initial [18F]ASEM human study ref 11; cited from earlier work
α7 nAChRs [9] = details: full agonist ref 16, 17; cited from earlier work
[10] = 0.24 mg/kg nicotine, averaged across regions, one value per animal (two animals)
[11] = 0.33 mg/kg varenicline, one value per animal (two animals)

T2 sequence (P36544 23-502): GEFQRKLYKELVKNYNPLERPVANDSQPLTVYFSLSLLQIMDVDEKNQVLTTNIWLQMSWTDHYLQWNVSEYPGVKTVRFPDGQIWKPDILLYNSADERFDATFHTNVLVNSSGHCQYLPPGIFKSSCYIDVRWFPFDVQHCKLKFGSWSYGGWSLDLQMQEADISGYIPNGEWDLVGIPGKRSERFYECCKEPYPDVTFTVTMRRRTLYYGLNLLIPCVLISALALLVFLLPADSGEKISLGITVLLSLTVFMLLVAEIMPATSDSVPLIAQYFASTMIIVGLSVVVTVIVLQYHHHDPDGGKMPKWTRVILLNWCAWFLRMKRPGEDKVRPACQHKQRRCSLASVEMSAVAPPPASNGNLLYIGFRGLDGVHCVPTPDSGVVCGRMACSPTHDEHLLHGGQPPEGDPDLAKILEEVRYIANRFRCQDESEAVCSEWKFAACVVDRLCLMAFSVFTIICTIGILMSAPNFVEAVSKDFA
T1 sequence (Q866A2 23-502): as the sequence (P36544 23-502) above, with N171S, R186K, V373M, V376A counted along it

In the case of `O=S1(=O)c2cc(N3CCN4CCC3CC4)ccc2-c2cccc(F)c21` [ASEM], the receptor occupancy (α7 nAChRs [1]; 0.67 mg/kg cold ASEM, one animal) is reported as 18.8% and 19% and the receptor occupancy (α7 nAChRs [1]; 1.24 mg/kg cold ASEM, two animals) is reported as 36.7% and 40.2% and 37–40%.
In the case of `O=S1(=O)c2cc(N3CCN4CCC3CC4)ccc2-c2cccc([18F])c21` [[^18F]ASEM], the K1 (α7 nAChRs [2]) is reported as 0.59±0.14 mL/cm^3·min^−1, the k2 (α7 nAChRs [2]) is reported as 0.022 ± 0.010 min⁻¹ and the “parent fraction of total plasma radioactivity” value [3] is reported as 16%. The “free fraction (fP) in plasma” value (Plasma free fraction [4]) was 14.9±1.1%, the K1 (α7 nAChRs [5]; 1TCM, Caudate) was 0.33±0.03 mL/cm^3 per min and the VT (α7 nAChRs [5]; 1TCM, Caudate) was 22.4±3.9 mL/cm^3. It also gave a K1 (α7 nAChRs [5]; 1TCM, Cerebellum) of 0.36±0.08 mL/cm^3 per min, a VT (α7 nAChRs [5]; 1TCM, Cerebellum) of 20.0±3.2 mL/cm^3 and a K1 (α7 nAChRs [5]; 1TCM, Frontal Cortex) of 0.35±0.07 mL/cm^3 per min. The VT (α7 nAChRs [5]; 1TCM, Frontal Cortex) was 24.7±3.0 mL/cm^3, the K1 (α7 nAChRs [5]; 1TCM, Hippocampus) was 0.26±0.04 mL/cm^3 per min and the VT (α7 nAChRs [5]; 1TCM, Hippocampus) was 21.7±2.3 mL/cm^3. It also gave a K1 (α7 nAChRs [5]; 1TCM, Occipital Cortex) of 0.37±0.06 mL/cm^3 per min, a VT (α7 nAChRs [5]; 1TCM, Occipital Cortex) of 25.6±3.1 mL/cm^3 and a K1 (α7 nAChRs [5]; 1TCM, Putamen) of 0.39±0.10 mL/cm^3 per min. For the same molecule, the VT (α7 nAChRs [5]; 1TCM, Putamen) was 25.8±3.6 mL/cm^3, the VT (α7 nAChRs [5]; 1TCM, Temporal Cortex) was 26.1±3.7 mL/cm^3 and the K1 (α7 nAChRs [5]; 1TCM, Thalamus) was 0.38±0.08 mL/cm^3 per min. The VT (α7 nAChRs [5]; 1TCM, Thalamus) was 26.6±3.3 mL/cm^3, the “underestimation of VT with truncated data” value (from here on “underestimation of VT”) (α7 nAChRs [5]; 60 min of data vs 180 min, humans) was 7.4±5.1% and the “underestimation of VT” value (α7 nAChRs [5]; 90 min of data vs 180 min, humans) was 5.5±3.8%. The “underestimation of VT” value (α7 nAChRs [5]; 120 min of data vs 180 min, humans) was 4.2±2.6%, the “test-retest variability of VT” value (α7 nAChRs [5]; MA1, 120 min of data, four human subjects, all regions) was 11.7±9.8% and the “VT TRV” value (α7 nAChRs [5]; MA1, Caudate) was 12.5±8.1%. The “VT/fp TRV” value (α7 nAChRs [5]; MA1, Caudate) was 6.8±7.4%, the VT (α7 nAChRs [5]; MA1, Caudate) was 21.6±2.6 mL/cm^3 and the VT/fp (α7 nAChRs [5]; MA1, Caudate) was 288±72 mL/cm^3. The “VT TRV” value (α7 nAChRs [5]; MA1, Cerebellum) was 13.4±7.6%, the “VT/fp TRV” value (α7 nAChRs [5]; MA1, Cerebellum) was 7.8±6.2% and the VT (α7 nAChRs [5]; MA1, Cerebellum) was 19.6±2.5 mL/cm^3. The VT/fp (α7 nAChRs [5]; MA1, Cerebellum) was 259±57 mL/cm^3, the “VT TRV” value (α7 nAChRs [5]; MA1, Frontal Cortex) was 11.0±11.4% and the “VT/fp TRV” value (α7 nAChRs [5]; MA1, Frontal Cortex) was 10.2±7.7%. For the same molecule, the VT (α7 nAChRs [5]; MA1, Frontal Cortex) was 24.6±2.7 mL/cm^3, the VT/fp (α7 nAChRs [5]; MA1, Frontal Cortex) was 326±66 mL/cm^3 and the “VT TRV” value (α7 nAChRs [5]; MA1, Hippocampus) was 10.9±8.4%. For the same molecule, the “VT/fp TRV” value (α7 nAChRs [5]; MA1, Hippocampus) was 8.0±7.8%, the VT (α7 nAChRs [5]; MA1, Hippocampus) was 21.7±2.1 mL/cm^3 and the VT/fp (α7 nAChRs [5]; MA1, Hippocampus) was 287±58 mL/cm^3. For the same molecule, the “VT TRV” value (α7 nAChRs [5]; MA1, Occipital Cortex) was 10.5±10.5%, the “VT/fp TRV” value (α7 nAChRs [5]; MA1, Occipital Cortex) was 9.9±8.4% and the VT (α7 nAChRs [5]; MA1, Occipital Cortex) was 25.7±2.7 mL/cm^3. The VT/fp (α7 nAChRs [5]; MA1, Occipital Cortex) was 339±70 mL/cm^3, the “VT TRV” value (α7 nAChRs [5]; MA1, Putamen) was 12.0±8.1% and the “VT/fp TRV” value (α7 nAChRs [5]; MA1, Putamen) was 7.8±7.5%. The VT (α7 nAChRs [5]; MA1, Putamen) was 25.4±3.0 mL/cm^3, the VT/fp (α7 nAChRs [5]; MA1, Putamen) was 335±66 mL/cm^3 and the “VT TRV” value (α7 nAChRs [5]; MA1, Temporal Cortex) was 11.8±10.1%. For the same molecule, the “VT/fp TRV” value (α7 nAChRs [5]; MA1, Temporal Cortex) was 9.1±7.8%, the VT (α7 nAChRs [5]; MA1, Temporal Cortex) was 25.8±3.2 mL/cm^3 and the VT/fp (α7 nAChRs [5]; MA1, Temporal Cortex) was 342±75 mL/cm^3. For the same molecule, the “VT TRV” value (α7 nAChRs [5]; MA1, Thalamus) was 11.0±6.4%, the “VT/fp TRV” value (α7 nAChRs [5]; MA1, Thalamus) was 6.9±7.8% and the VT (α7 nAChRs [5]; MA1, Thalamus) was 25.9±2.9 mL/cm^3. For the same molecule, the VT/fp (α7 nAChRs [5]; MA1, Thalamus) was 343±75 mL/cm^3, the “test-retest variation of VT/fP” value (α7 nAChRs [5]; MA1, four human subjects, all regions) was 9.3±7.3% and the “peak SUV in brain” value (α7 nAChRs [5]; human brain) was 3.0–4.5 SUV. For the same molecule, the “time of peak radioactivity concentration in brain” value (α7 nAChRs [5]; human brain, post-injection) was 20 to 30 min, the “pharmacological effects following administration” value (α7 nAChRs [5]; humans, administered mass 132±185 ng) was “No detectable pharmacological effects” and the “VT higher than previously reported values” (α7 nAChRs [5]; humans, compared with ref 11) was “roughly 15%”. The “parent [18F]ASEM fraction of radioactivity in plasma” value ([6]; 60 min after injection) was 27.5±7.9%, the “parent [18F]ASEM fraction of radioactivity in plasma” value ([6]; 180 min post-injection) was 8.8±1.6% and the “time of peak of parent [18F]ASEM curve in arterial plasma” value ([6]; humans) was 1.25 min. The “SUV of parent [18F]ASEM curve in arterial plasma at end of scans” value ([6]; humans, 180 min post-injection) was 0.47±0.08 SUV, the “peak SUV of parent [18F]ASEM curve in arterial plasma” value ([6]; humans, at 1.25 min) was 4.4±1.2 SUV and the “test-retest variation of plasma free fraction (fP)” value (Plasma free fraction [7]; four human subjects) was −5.3±18.0%. The fP (Plasma free fraction [7]; human plasma) was 7.7±1.3%, the “test-retest variability of VT” value (α7 nAChRs [8]) was 10.8±5.1% and the VND (α7 nAChRs [1]; estimated from Lassen plots, one value per animal (two animals)) was 25.3 mL/cm^3 and 16.0 mL/cm^3.
For `O=S1(=O)c2ccc([18F])cc2-c2ccc(N3CCN4CCC3CC4)cc21` [[^18F]DBT-10], the K1 (α7 nAChRs [2]) was 0.66±0.11 mL/cm^3·min^−1, the k2 (α7 nAChRs [2]) was 0.024 ± 0.010 min⁻¹ and the “parent fraction of total plasma radioactivity” value [3] was 30%. The “free fraction (fP) in plasma” value (Plasma free fraction [4]) was 18.3±3.9%.
For `CN1CCC[C@H]1c1cccnc1` [nicotine], the “change of [18F]ASEM VT” value (α7 nAChRs [1]; [10]) was −0.1±6.7% and 5.3±9.1% and the “change of [18F]ASEM VT/fP” value (α7 nAChRs [1]; [10]) was −7.2±6.2% and −3.0±8.4%.
For `c1cnc2cc3c(cc2n1)[C@@H]1CNC[C@H]3C1` [varenicline], the Ki (α7 nAChRs [9]) is listed as 322 nM, the “change of [18F]ASEM VT” value (α7 nAChRs [1]; [11]) is listed as −2.6±6.2% and 5.2±16.9% and the “change of [18F]ASEM VT/fP” value (α7 nAChRs [1]; [11]) is listed as −1.6±5.5% and −5.4±15.2%.
